Source: ChEMBL document CHEMBL1152877, “Studies on depigmenting activities of dihydroxyl benzamide derivatives containing adamantane moiety” (Bioorg Med Chem Lett, 2009)

Columns and labels:
[1] = Cytotoxicity against C57BL/6J mouse Melan-a cells assessed as cell survival at 50 uM by modified crystal violet assay; format: cell-based; conditions: read-out: Survival
Summary of the method: (§1)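 Murine melan-a melanocytes (from C57BL/6 J mice) seeded at 2 × 10⁵ cells/ml, compound added in triplicate; medium changed daily over 4 d culture. Viability by modified crystal violet: PBS wash, 0.1% crystal violet in 10% ethanol 5 min at room temperature, four distilled-water rinses, retained dye extracted with 95% ethanol 10 min at room temperature. Reported as % survival at the stated concentration.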

Melan-a = experiment: Inhibition of melanin formation in C57BL/6J mouse Melan-a cells; format: functional, cell-based
Summary of the method: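 Murine melan-a melanocytes (C57BL/6J origin) seeded at 2 × 10⁵ cells/ml, compounds added in triplicate; medium changed daily, 4 d culture. Cells lysed in 1 N NaOH, relative melanin read at 400 nm. IC50 from logarithmic concentration-inhibition curves, means of three experiments. Viability by crystal violet (0.1% in 10% ethanol, 5 min RT; extracted with 95% ethanol 10 min).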

Tyrosinase = target: T1, Tyrosinase (Agaricus bisporus, UniProt O42713); experiment: Inhibition of mushroom tyrosinase activity after 20 mins
T1 sequence (O42713 whole entry): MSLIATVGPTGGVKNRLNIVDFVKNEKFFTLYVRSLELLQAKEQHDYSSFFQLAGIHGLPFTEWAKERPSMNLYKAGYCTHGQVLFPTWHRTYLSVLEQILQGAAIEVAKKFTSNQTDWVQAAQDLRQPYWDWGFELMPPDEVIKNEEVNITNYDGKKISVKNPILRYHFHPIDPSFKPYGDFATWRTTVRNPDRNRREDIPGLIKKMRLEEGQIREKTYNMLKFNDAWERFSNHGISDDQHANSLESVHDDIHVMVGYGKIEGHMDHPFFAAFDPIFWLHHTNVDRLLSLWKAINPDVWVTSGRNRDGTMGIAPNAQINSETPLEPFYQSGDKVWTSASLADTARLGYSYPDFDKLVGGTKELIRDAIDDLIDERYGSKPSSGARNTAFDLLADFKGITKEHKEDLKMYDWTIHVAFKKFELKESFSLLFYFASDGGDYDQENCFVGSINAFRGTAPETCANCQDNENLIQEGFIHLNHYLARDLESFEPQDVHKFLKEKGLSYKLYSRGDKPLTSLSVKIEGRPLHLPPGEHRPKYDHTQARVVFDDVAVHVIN
Summary of the method: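 Mushroom tyrosinase (2100 U/ml stock in 0.05 M phosphate pH 6.5) with 1.5 mM tyrosine stock in 0.1 M phosphate buffer pH 6.5; incubated 20 min at 37 °C, read on microplate reader. IC50 = concentration inhibiting 50% of enzyme activity, from logarithmic concentration-inhibition curves, mean of three experiments.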

[2] = Cytotoxicity against C57BL/6J mouse Melan-a cells assessed as cell survival at 30 uM by modified crystal violet assay; format: cell-based; conditions: read-out: Survival; summary of the method: as §1
[3] = Cytotoxicity against C57BL/6J mouse Melan-a cells assessed as cell survival at 20 uM by modified crystal violet assay; format: cell-based; conditions: read-out: Survival; summary of the method: as §1
[4] = Cytotoxicity against C57BL/6J mouse Melan-a cells assessed as cell survival at 10 uM by modified crystal violet assay
[5] = Cytotoxicity against C57BL/6J mouse Melan-a cells assessed as cell survival at 80 uM by modified crystal violet assay; format: cell-based; conditions: read-out: Survival; summary of the method: as §1

Row | Compound | viability at 50 µM [1] | IC50 (Melan-a) | IC50 (Tyrosinase) | viability at 30 µM [2] | viability at 20 µM [3] | viability at 10 µM [4] | viability at 80 µM [5]
1 | O=C(NC12CC3CC(CC(C3)C1)C2)c1ccc(O)cc1O | 99.2% | 34.1 µM | > 200 µM | – | – | – | –
2 | O=C(NC12CC3CC(CC(C3)C1)C2)c1cc(O)cc(O)c1 | – | 12.5 µM | > 200 µM | 91.3% | – | – | –
3 | Oc1ccc(C23CC4CC(CC(C4)C2)C3)c(O)c1 | – | 8.82 µM | 0.9 µM | – | 91.7% | – | –
4 | O=C(NC12CC3CC(CC(C3)C1)C2)c1ccc(O)c(O)c1 | – | 1.25 µM | > 200 µM | 95.2% | – | – | –
5 | O=C(NC12CC3CC(CC(C3)C1)C2)c1cc(O)ccc1O | – | 9.82 µM | > 200 µM | – | 99.1% | – | –
6 | O=C(NC12CC3CC(CC(C3)C1)C2)c1cccc(O)c1O | – | 0.73 µM | > 200 µM | – | 96.2% | – | –
7 | Oc1ccc(O)cc1 [HYDROQUINONE] | – | 3.97 µM | 9.81 µM | – | – | 87.3% | –
8 | CCCCc1ccc(O)cc1O [RUCINOL] | – | 21.6 µM | 0.15 µM | – | – | – | 98.2%
